Measured values of several laboratories.
Protocols differ between the studies behind these lines.
Target: Serine/threonine-protein kinase tousled-like 1 (TLK1, Homo sapiens, UniProt Q9UKI8)
One construct used (Q9UKI8 1-766): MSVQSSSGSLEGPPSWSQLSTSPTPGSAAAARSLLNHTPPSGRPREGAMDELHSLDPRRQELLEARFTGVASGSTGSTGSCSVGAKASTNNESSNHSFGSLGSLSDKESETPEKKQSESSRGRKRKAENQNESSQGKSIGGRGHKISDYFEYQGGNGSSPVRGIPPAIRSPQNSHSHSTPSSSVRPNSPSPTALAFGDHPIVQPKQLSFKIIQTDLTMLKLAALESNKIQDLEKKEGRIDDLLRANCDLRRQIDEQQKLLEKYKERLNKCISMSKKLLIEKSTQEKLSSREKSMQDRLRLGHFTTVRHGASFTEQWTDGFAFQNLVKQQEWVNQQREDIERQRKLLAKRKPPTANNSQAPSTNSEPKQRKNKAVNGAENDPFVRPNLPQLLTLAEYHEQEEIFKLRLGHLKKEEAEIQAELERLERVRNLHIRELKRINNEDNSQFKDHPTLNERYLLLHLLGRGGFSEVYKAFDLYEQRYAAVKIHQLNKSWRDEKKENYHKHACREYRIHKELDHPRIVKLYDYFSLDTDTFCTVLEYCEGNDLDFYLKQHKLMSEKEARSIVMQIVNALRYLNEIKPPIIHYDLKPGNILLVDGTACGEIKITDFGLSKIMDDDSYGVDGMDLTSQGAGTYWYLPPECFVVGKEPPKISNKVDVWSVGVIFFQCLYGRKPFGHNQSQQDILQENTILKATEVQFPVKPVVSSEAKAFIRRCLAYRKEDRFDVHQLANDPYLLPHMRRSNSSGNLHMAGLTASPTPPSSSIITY

For C=CC(=O)N1CCC(C(=O)NCC(=O)N2CCN(c3nc(-c4cnc(N)nc4C(F)F)nc(N4CCOCC4)n3)CC2)CC1, the remaining binding was 99% (binding, competition with immobilised ligand; 1 µM).
The remaining binding of CCS(=O)(=O)c1cc2cc(C[C@](O)(CC(C)(C)c3ccc(F)cc3C(N)=O)C(F)(F)F)[nH]c2cn1 is reported as 75% (cell-free assay, competition with immobilised ligand; 1 µM).
With CN(C)c1nccc(-c2cnc3ncccn23)n1 the remaining binding was 81% (binding; 1 µM).
CN(C)C(=O)Cn1cc(-c2nc([C@@](C)(c3ccc(-c4cnc(N)nc4)cc3)C3CC3)no2)cn1 gave a remaining binding of 100% (cell-free assay, competition with immobilised ligand; 1 µM).
Cc1cnc(Nc2ccc(C(=O)N3CCC(N4CCCC4)CC3)cc2)nc1-c1cc2ccccc2s1 has a remaining binding of 21% (binding, competition with immobilised ligand; 1 µM).
CN(c1nccc(-c2cnn3ncccc23)n1)C1CC1 has a remaining binding of 100% (binding; 1 µM).
The remaining binding of O=S(=O)(NC1CCC(c2cc(F)ccc2F)(S(=O)(=O)c2ccc(Cl)cc2)CC1)C(F)(F)F (centres unmarked) is reported as 100% (cell-free assay, competition with immobilised ligand; 1 µM).
The remaining binding of O=C(NCCCN1CCOCC1)c1ccc(Nc2nccc(-c3cc4ccccc4s3)n2)cc1 is reported as 63% (binding, competition with immobilised ligand; 1 µM).
CNC(=O)[C@@H]1CC[C@@H](n2c(-c3ccc4cnccc4c3)nc3ccc(C(=O)NCc4cccc(C(N)=O)c4)cc32)C1 has a remaining binding of 97% (binding, competition with immobilised ligand; 1 µM).
CN(C)c1nccc(-c2cnn3ncccc23)n1 gave a remaining binding of 92% (binding; 1 µM).
O=C(c1ccc(Nc2ncc(Cl)c(-c3cc4ccccc4s3)n2)cc1)N1CCC(N2CCCC2)CC1 gave a remaining binding of 32% (binding, competition with immobilised ligand; 1 µM).
CC(=O)Nc1c(C(C)=O)c(=O)n(C)c2nc(-c3ccc(Cl)cc3Cl)c(-c3ccc(Cl)cc3)cc12 gave a remaining binding of 100% (cell-free assay, competition with immobilised ligand; 1 µM).
With C[C@@H](c1ccc(-n2cnc3c(N)ncnc32)cc1)N1CCc2nn(C)c(Cc3ccccc3)c2C1=O the remaining binding was 81% (binding, competition with immobilised ligand; 0.1 µM).
F[C@@H]1CCN(c2nccc(-c3cnn4ncccc34)n2)C1 gave a remaining binding of 100% (binding; 1 µM).
The remaining binding of O=C(Nc1ccc(Oc2ccc(F)cc2)cc1)N1CCc2ncccc2[C@H]1c1ccc(F)cc1 is reported as 100% (cell-free assay, competition with immobilised ligand; 1 µM).
The remaining binding of N[C@@H]1CCN(c2nccc(-c3cnn4ncccc34)n2)C1 is reported as 39% (binding; 1 µM).
For COc1cnc(Nc2cccc(S(N)(=O)=O)c2)nc1N1CCN(c2ccccc2)CC1, the remaining binding was 80% (binding, competition with immobilised ligand; 1 µM).
For O=C(Nc1c[nH]nc1C(=O)NC1CCNCC1)c1cc(F)cc(F)c1, the remaining binding was 100% (binding, competition with immobilised ligand; 1 µM).
CCN1CCN(Cc2ccc(C(=O)Nc3ccc(C)c(Oc4ccc5c(c4)CC(=O)N5)c3)cc2C(F)(F)F)CC1 gave a remaining binding of 88% (binding, competition with immobilised ligand; 1 µM).
With O=C1NC(c2ccccn2)Sc2ccccc21 (centres unmarked) the remaining binding was 94% (cell-free assay, competition with immobilised ligand; 1 µM).
